Experiment [1] concerns RAW264.7. The experiment can be described thus: Inhibition of LPS-induced nitric oxide production in mouse RAW264.7 cells preincubated for 2 hrs followed by LPS-stimulation and measured after 12 hrs by Griess assay. The class given is functional, cell-based. The procedure, abridged: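 RAW264.7 cells seeded at 2 × 10^5 cells/well and preincubated 24 h, then treated 2 h with test compounds from 40 to 0.5 μM, then stimulated with LPS (1 μg/mL) for 12 h. Supernatant spun at 16 000 rpm for 20 min, mixed with Griess reagent (0.1% naphthyl ethylenediamine dihydrochloride, 1% sulfanilamide, 2% phosphoric acid) for 10 min at rt, read at 540 nm. Means of three independent experiments.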
For orientation: Griess reagent forms a coloured azo dye with nitrite.

Experiment [2] has as its system RAW264.7. The experiment can be described thus: Antiinflammatory activity in mouse RAW264.7 cells assessed as inhibition of LPS-induced IL-6 production preincubated for 2 hrs followed by LPS-stimulation and measured after 12 hrs by ELISA. The class given is functional, cell-based. The procedure, abridged:
(§1)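 Cells seeded at 2 × 10^5 cells/well and preincubated 24 h. They were pretreated 2 h with compound, then given LPS (1 μg/mL) for 12 h. IL-1β and IL-6 in the culture medium were measured by ELISA. Data are mean ± SD (n = 3), analysed by one-way ANOVA with Tukey's test against the LPS-only group.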
For orientation: An ELISA detects its analyte on a solid surface through an enzyme-linked reagent.

The test system of experiment [3] is RAW264.7. As to the kind of experiment: Antiinflammatory activity in mouse RAW264.7 cells assessed as inhibition of LPS-induced IL-1beta production preincubated for 2 hrs followed by LPS-stimulation and measured after 12 hrs by ELISA. Type of experiment: functional, cell-based. The procedure, abridged: as §1
Experiment [4] deals with RAW264.7. The experiment can be described thus: Antiinflammatory activity in mouse RAW264.7 cells assessed as inhibition of LPS-induced COX2 expression at 5 to 10 uM preincubated for 2 hrs followed by LPS-stimulation and measured after 12 hrs by Western blot analysis. The class given is functional, cell-based. The procedure, abridged:
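After 2 h compound pretreatment and 12 h LPS (1 μg/mL), cells were lysed in 20 mM Tris HCl pH 7.4 with protease inhibitors, and protein was quantified. Lysates were run on SDS-PAGE, transferred to PVDF, and blocked in PBS/0.1% Tween 20/5% skim milk for 1 h at rt. Blots were probed overnight at 4 °C for COX-2 and β-actin, developed by chemiluminescence, and bands quantified by densitometry. Mean ± SD, n = 3.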
(A western blot detects proteins with antibodies after separation by electrophoresis.)

The target of experiment [5] is Transcription factor p65 (Mus musculus) (UniProt Q04207). As to the kind of experiment: Inhibition of NFkappaB p65 nuclear translocation in LPS-stimulated mouse RAW264.7 cells at 5 to 10 uM preincubated for 2 hrs followed by LPS-stimulation and measured after 12 hrs by DAPI staining based fluorescence microscopic analysis. The class given is cell-based. The procedure, abridged: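 Cells were fixed in 4% paraformaldehyde for 20 min and permeabilized with 0.2% Triton X-100 for 30 min. After 5% BSA block for 1 h, they were given anti-p65 primary overnight at 4 °C, then Alexa Fluor 594 secondary (1:500) for 1 h at rt. DAPI (5 μg/mL) was applied 30 min at 37 °C. Imaging used fluorescence microscopy, ex/em 590/617 nm for p65 and 360/450 nm for DAPI.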

SMILES strings stand for the structures. Active and inactive are the calls of the source. No cut-off for these calls is given here.

As a reminder, the IC50 is the point on the concentration scale where inhibition reaches its midpoint. Read a low IC50 as greater potency.

Sequence of Transcription factor p65 (Mus musculus) (Q04207 whole entry): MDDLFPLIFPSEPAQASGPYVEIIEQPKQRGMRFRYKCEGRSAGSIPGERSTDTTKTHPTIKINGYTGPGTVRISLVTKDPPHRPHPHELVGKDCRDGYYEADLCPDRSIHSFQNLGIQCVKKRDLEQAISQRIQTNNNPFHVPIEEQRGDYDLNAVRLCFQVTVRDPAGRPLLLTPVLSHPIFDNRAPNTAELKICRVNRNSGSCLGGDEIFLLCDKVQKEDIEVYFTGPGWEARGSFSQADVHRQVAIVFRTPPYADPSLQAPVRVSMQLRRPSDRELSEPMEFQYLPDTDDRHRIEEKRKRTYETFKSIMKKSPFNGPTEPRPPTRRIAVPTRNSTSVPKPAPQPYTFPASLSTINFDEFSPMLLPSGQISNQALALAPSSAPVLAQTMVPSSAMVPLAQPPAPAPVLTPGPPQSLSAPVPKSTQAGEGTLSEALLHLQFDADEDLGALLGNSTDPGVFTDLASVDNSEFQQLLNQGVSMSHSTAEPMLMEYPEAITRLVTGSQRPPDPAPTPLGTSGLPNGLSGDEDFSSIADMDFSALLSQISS

In the experiment with RAW264.7 [1], `CCC/C=C/C=C\CCc1cc(O)c([C@@H]2O[C@H](CO)[C@@H](O)[C@H](O)[C@H]2O)c(O)c1` gave a 50% inhibitory concentration (IC50) of over 40 µM.

Consider `CCC/C=C/C=C/CCc1cc(O)c([C@@H]2O[C@H](CO)[C@@H](O)[C@H](O)[C@H]2O)c(O)c1C(=O)OCC`, for which the IC50 in the experiment on RAW264.7 [1] was 15 µM. Regarding `CCC/C=C/C=C/CCc1cc(O)cc(O)c1`, the midpoint of inhibition with RAW264.7 [1], the IC50, lay at 6 µM. The inhibition result in the experiment on RAW264.7 [2] and in the experiment on RAW264.7 [3] was “Dose-dependent effect” throughout. Also, the inhibition result (with RAW264.7 [4]; in experiment [5]) was “Active” in each case. For `CCC/C=C\C=C\CCc1cc(O)c([C@@H]2O[C@H](CO)[C@@H](O)[C@H](O)[C@H]2O)c(O)c1`, the IC50 in the experiment on RAW264.7 [1] came out at 30 µM. The same measure, in the same setting: to `CCC/C=C/C=C/CCc1cc(O)c([C@@H]2O[C@H](CO)[C@@H](O)[C@H](O)[C@H]2O)c(O)c1C(=O)OC` belongs over 40 µM; to `CCC/C=C/C=C/C1Cc2cc(O)cc(O)c2C(=O)O1` (configuration not stated), 17 µM.

As to `CCC/C=C/C=C\CCc1cc(O)cc(O)c1`, the IC50 with RAW264.7 [1] worked out at 28 µM.

Take `CCC/C=C/C=C/CCc1cc(O)cc(O)c1C(=O)O`: the IC50 in the experiment with RAW264.7 [1] was 9.9 µM. In turn, `CC/C=C/C=C/CCc1cc(O)c([C@@H]2O[C@H](CO)[C@@H](O)[C@H](O)[C@H]2O)c(O)c1C(=O)OC` displayed an IC50 with RAW264.7 [1] of 19 µM. `CCC/C=C/C=C\CCc1cc(O)c([C@@H]2O[C@H](CO)[C@@H](O)[C@H](O)[C@H]2O)c(O)c1C(=O)OC`: the IC50 in the experiment with RAW264.7 [1] is over 40 µM. On the same count and under the same terms, the same measure for `CCC/C=C\C=C\CCc1cc(O)c([C@@H]2O[C@H](CO)[C@@H](O)[C@H](O)[C@H]2O)c(O)c1C(=O)OC`: 14 µM; for `C/C=C/C=C/CCc1cc(O)c([C@@H]2O[C@H](CO)[C@@H](O)[C@H](O)[C@H]2O)c(O)c1C(=O)OC`: over 40 µM. The compound `CCC/C=C/C=C/CCc1cc(O)c([C@@H]2O[C@H](CO)[C@@H](O)[C@H](O)[C@H]2O)c(O)c1` gave an IC50 with RAW264.7 [1] of over 40 µM.

These data come from ChEMBL document CHEMBL4316645, “Phenolic C-Glycosides and Aglycones from Marine-Derived Aspergillus sp. and Their Anti-Inflammatory Activities” (J Nat Prod, 2019).
